Tests used:
[1] = biological target: Platelet-derived growth factor receptor beta (Homo sapiens) (UniProt P09619); test: Inhibition of human Platelet-derived growth factor receptor at 50 uM (no effect)
[2] = biological target: T1, Epidermal growth factor receptor (Homo sapiens, UniProt P00533); test: Half life for inactivation of erbB-1 receptor
Summary of the method: (§1)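 A431 full-length erbB-1 preincubated with 0.1–25 µM nucleoside in kinase buffer lacking ATP for 1, 5, 15 or 30 min. 10 µM [32P]ATP then started a 10 min, 25 °C poly(Glu,Tyr) phosphorylation. Activity as % of control on semilog plots gave pseudo-first-order constants, fitted hyperbolically against concentration. Run in duplicate.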

[3] = biological target: T1, Epidermal growth factor receptor; test: (§2) Rate constant for inactivation of erbB-1 receptor of A431 human epidermoid carcinoma cells; format: cell-based, A-431; summary of the method: as §1
[4] = biological target: T1, Epidermal growth factor receptor; test: Inhibition of human erbB-1 receptor tyrosine kinase activity at 5 uM
Summary of the method: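 A431-derived full-length erbB-1 was preincubated with 5 µM nucleoside without ATP, then assayed with 10 µM [32P]ATP and poly(Glu,Tyr) at 25 °C for 10 min; a TCA-precipitate count gave the read-out. Reversibility was tested by treating with 1 mM dithiothreitol.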

[5] = biological target: T1, Epidermal growth factor receptor; test: Second order rate constant for inactivation of erbB-1 receptor of A431 human epidermoid carcinoma cells; format: cell-based; conditions: A-431; summary of the method: as §1
[6] = biological target: Insulin receptor (Homo sapiens) (UniProt P06213); test: Inhibition of human insulin receptor tyrosine kinase at 50 uM (no effect)
[7] = biological target: T1, Epidermal growth factor receptor; test: as §2; format: cell-based; conditions: A-431; summary of the method: as §1
[8] = biological target: Receptor tyrosine-protein kinase erbB-2 (Homo sapiens, UniProt P04626); test: Inhibition of human erbB-2 receptor tyrosine kinase
[9] = biological target: Fibroblast growth factor receptor (Homo sapiens) (UniProt P22607+P11362+P22455+P21802); test: Inhibition of human fibroblast growth factor receptor (FGF) at 50 uM (no effect); format: protein assay
[10] = biological target: T1, Epidermal growth factor receptor; test: Saturation rate constant for complex formation with human erbB-1 receptor; summary of the method: as §1
[11] = Affinity for mouse cyclic-AMP dependent Ser/Thr Kinase
[12] = biological target: T1, Epidermal growth factor receptor; test: Inhibition of erbB-1 receptor tyrosine kinase from A431 human epidermoid carcinoma cells; format: cell-based, A-431
Summary of the method: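 Full-length erbB-1 purified from A431 cell lysate by anti-EGF-receptor antibody affinity resin and eluted with EGF. Run at 25 °C for 10 min, stopped with TCA, precipitate counted by scintillation.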

Chain of Insulin receptor (Homo sapiens) (P06213 28-758 limits assumed): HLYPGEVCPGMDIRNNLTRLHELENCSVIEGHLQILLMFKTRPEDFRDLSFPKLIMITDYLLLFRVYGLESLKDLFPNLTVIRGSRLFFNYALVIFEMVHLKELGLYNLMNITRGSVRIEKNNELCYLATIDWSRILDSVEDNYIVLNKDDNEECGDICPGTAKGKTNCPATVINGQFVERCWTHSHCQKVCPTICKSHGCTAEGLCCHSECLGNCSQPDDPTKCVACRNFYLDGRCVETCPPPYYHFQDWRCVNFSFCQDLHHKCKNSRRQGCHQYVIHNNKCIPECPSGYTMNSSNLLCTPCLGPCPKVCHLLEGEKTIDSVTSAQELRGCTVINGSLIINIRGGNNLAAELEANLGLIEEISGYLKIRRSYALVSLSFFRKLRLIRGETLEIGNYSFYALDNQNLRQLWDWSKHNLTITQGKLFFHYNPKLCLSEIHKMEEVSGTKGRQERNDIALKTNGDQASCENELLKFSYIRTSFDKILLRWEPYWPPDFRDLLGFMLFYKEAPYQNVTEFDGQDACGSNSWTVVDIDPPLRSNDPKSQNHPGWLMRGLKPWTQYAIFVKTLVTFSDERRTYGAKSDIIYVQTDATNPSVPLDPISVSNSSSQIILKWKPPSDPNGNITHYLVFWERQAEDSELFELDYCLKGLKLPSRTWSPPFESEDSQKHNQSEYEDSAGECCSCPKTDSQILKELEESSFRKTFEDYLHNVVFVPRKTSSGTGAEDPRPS
Chain of Insulin receptor (Homo sapiens) (P06213 763-1382 limits assumed): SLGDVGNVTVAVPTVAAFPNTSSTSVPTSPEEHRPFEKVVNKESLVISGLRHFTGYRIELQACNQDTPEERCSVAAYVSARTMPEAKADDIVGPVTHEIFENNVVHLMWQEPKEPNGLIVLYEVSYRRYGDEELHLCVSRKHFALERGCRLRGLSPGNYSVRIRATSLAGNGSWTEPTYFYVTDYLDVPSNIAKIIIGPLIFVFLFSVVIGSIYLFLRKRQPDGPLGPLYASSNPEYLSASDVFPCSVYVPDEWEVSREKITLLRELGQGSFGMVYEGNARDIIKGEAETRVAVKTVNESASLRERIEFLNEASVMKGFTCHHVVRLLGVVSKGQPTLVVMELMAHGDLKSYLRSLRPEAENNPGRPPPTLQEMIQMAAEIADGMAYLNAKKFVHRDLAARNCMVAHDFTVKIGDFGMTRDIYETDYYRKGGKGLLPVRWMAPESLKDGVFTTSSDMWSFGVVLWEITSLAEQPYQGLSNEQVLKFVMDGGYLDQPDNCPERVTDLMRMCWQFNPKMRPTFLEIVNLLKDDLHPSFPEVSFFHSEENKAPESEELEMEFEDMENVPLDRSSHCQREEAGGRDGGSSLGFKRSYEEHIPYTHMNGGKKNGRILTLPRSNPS
Chain of Fibroblast growth factor receptor (Homo sapiens) (P11362 whole entry, looked up): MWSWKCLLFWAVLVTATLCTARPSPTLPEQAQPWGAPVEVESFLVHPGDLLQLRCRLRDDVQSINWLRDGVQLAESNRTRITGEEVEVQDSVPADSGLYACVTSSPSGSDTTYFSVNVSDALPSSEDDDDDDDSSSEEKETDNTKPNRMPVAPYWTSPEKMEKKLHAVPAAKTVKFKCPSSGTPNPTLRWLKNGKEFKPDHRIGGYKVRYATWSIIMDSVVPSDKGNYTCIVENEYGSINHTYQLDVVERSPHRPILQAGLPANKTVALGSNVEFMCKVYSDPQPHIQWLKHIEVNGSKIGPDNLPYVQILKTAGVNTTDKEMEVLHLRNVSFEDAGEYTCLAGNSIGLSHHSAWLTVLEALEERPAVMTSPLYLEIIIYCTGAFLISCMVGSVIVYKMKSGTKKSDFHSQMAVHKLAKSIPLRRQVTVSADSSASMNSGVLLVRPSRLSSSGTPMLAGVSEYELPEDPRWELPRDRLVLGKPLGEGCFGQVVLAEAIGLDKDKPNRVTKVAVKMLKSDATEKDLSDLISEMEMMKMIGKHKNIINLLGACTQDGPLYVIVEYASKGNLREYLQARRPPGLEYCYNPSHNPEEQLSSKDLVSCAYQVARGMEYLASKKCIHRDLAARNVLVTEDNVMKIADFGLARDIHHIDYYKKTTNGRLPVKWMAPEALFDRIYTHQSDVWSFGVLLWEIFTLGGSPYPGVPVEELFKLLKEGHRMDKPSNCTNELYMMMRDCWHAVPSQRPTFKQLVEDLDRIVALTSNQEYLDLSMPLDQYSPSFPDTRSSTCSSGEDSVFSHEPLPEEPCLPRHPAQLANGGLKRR
Chain of Fibroblast growth factor receptor (Homo sapiens) (P21802 whole entry, looked up): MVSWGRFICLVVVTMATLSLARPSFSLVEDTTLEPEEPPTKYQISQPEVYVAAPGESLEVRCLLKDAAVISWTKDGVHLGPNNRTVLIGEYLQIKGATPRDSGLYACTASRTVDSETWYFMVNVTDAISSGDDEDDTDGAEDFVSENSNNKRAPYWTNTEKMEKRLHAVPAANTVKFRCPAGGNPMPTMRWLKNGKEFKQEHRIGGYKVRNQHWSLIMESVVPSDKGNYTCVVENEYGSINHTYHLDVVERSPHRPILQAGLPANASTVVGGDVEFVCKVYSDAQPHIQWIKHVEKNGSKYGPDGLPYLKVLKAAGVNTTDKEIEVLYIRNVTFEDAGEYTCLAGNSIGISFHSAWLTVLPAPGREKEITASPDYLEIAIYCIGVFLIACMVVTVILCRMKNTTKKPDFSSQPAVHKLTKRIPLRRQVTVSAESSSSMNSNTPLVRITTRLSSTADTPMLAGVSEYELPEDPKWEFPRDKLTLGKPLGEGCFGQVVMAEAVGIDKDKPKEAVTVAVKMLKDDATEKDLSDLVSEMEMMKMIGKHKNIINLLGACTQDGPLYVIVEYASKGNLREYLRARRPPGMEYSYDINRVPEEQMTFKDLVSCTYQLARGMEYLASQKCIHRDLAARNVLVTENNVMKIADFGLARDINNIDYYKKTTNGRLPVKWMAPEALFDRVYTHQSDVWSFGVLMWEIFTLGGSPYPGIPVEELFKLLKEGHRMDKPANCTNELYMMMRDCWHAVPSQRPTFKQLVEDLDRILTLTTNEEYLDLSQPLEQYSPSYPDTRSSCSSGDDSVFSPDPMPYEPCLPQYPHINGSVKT
Chain of Fibroblast growth factor receptor (Homo sapiens) (P22455 whole entry, looked up): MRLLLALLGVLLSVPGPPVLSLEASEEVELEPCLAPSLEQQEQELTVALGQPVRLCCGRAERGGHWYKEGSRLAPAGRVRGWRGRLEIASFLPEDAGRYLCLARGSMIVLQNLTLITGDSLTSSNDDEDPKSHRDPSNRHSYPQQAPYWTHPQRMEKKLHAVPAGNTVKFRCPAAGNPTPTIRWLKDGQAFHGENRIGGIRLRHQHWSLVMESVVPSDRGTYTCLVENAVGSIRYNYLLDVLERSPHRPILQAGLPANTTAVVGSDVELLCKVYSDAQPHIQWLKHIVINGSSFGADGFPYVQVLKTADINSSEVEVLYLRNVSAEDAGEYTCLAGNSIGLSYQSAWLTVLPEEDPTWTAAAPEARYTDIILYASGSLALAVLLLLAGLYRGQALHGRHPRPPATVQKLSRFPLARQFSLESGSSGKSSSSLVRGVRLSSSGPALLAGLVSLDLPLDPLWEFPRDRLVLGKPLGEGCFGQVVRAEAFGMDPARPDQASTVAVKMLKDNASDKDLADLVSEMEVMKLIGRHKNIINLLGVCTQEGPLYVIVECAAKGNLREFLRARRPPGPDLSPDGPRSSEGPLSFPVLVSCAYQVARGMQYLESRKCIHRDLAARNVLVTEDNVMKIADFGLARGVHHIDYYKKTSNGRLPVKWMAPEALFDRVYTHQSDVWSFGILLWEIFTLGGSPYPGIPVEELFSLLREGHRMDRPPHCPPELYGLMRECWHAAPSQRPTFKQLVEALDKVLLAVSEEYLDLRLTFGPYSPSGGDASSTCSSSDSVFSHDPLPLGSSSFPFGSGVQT
Chain of Fibroblast growth factor receptor (Homo sapiens) (P22607 whole entry, looked up): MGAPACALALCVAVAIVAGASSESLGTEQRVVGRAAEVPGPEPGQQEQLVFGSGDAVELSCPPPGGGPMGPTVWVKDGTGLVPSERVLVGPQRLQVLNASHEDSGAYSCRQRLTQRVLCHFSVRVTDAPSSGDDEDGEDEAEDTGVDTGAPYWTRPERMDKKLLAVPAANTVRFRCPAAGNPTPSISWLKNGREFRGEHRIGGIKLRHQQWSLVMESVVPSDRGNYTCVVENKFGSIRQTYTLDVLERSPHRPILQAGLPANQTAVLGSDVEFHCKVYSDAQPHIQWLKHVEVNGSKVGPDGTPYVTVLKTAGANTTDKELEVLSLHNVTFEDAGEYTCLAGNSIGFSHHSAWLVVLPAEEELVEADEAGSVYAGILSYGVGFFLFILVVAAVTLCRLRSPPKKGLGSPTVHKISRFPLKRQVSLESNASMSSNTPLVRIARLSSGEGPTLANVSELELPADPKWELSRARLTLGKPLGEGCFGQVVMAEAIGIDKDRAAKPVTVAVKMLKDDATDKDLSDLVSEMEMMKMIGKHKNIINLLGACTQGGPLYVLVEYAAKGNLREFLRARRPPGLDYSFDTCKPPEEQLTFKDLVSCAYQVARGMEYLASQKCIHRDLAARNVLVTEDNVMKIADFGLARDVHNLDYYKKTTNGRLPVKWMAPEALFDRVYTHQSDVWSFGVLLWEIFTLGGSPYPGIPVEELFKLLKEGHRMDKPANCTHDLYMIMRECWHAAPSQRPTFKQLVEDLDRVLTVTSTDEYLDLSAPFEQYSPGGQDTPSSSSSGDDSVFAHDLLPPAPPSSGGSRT

Row | Compound | Concentration [1] | T1/2 [2] | Kd [3] | inhibition [4] | kmax/KS [5] | Concentration [6] | kmax [7] | IC50 [8] | Concentration [9] | KS [10] | Kd [11] | IC50 [12]
1 | Nc1ncnc2c1ncn2[C@@H]1O[C@H](CO)[C@@H](O)[C@H]1S | 50 µM | 5 min | 1 µM | 70% | 2000 M⁻¹ s⁻¹ | 50 µM | 0.0023 s⁻¹ | 45 µM | 50 µM | 1 µM | – | –
2 | Nc1ncnc2c1ncn2[C@@H]1O[C@H](COP(=O)(O)OP(=O)(O)OP(=O)(O)O)[C@@H](O)[C@H]1O [ADENOSINE TRIPHOSPHATE] | – | – | – | – | – | – | – | – | – | – | 10 µM | –
3 | Nc1ncnc2c1ncn2[C@@H]1O[C@H](CO)[C@@H](O)[C@H]1O [ADENOSINE] | 50 µM | – | – | – | – | 50 µM | – | ~1600 µM | 50 µM | – | 35 µM | 195 µM
4 | Nc1ncnc2c1ncn2[C@@H]1O[C@H](COP(=O)(O)OP(=O)(O)O)[C@@H](O)[C@H]1O [ADENOSINE DIPHOSPHATE] | – | – | – | – | – | – | – | – | – | – | 10 µM | –
